# Most compounds without a hit are left out; they make up all but 2.6% or so of the library.
# Runt-CBFb FRET: inhibitors of RUNX1 Runt–CBFb binding, primary screen, biochemical, FRET, Cerulean-Runt, Venus-CBFb, uHTS; Cerulean-Runt/Venus-CBFb FRET ratio 530/480, 1 h; inhibition, % at 20 µM; 0.46% of 220,000 active; AID 1496, 2009;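 active = inhibition over about 50% at 20 µM in the single-dose screen, limit read from the data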;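 also: 0% = DMSO wells and 100% = excess unlabeled CBFb competitor control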
# Target sequence (Q01196 whole entry, looked up): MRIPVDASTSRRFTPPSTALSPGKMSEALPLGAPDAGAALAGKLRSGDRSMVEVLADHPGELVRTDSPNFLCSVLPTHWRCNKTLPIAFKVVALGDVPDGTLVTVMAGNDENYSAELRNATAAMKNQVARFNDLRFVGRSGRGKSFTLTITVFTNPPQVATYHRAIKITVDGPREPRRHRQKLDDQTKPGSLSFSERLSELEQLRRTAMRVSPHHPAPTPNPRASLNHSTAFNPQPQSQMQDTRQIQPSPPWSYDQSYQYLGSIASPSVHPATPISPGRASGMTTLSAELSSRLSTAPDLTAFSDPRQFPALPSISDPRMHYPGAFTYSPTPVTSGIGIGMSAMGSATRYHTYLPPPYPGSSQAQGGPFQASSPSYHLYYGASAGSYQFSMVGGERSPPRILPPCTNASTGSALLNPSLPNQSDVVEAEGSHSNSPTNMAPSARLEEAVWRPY
# Target sequence (Q13951 whole entry, looked up): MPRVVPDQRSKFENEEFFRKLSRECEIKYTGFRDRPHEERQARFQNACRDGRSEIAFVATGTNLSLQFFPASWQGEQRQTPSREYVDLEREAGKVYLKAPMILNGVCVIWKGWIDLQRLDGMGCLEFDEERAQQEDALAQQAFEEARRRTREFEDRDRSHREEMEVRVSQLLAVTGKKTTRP
#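 Assay system: Cerulean-Runt domain fusion protein, energy donor; Signal: fluorescence energy transfer, 422 nm excitation, 530/480 nm emission; Timing: 1 h compound exposure, room temperature; Control set: unlabeled CBFb; Medium: Tris buffer pH 7.5 with salts and BSA; Compound: single test concentration of 20 µM, 1% DMSO final; Probe or stimulus: Venus-CBFb 100 nM.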
# IMP-1 inh: IMP-1 metallo-beta-lactamase inhibitors, primary screen, biochemical, epi-absorbance readout, Pseudomonas aeruginosa enzyme; inhibition, % at 5.6 µM; purified IMP-1, nitrocefin hydrolysis, epi-absorbance fluorescence; 0.45% of 290,000 active; metallo-beta-lactamase IMP-1 (Pseudomonas aeruginosa);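 active = inhibition above the mean plus 3 SD of all compounds in the same screening run, cut at about 4.5% in these data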;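 also: 0% = IMP-1 with DMSO and 100% = DMSO wells lacking enzyme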
#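 System – purified recombinant IMP-1 beta-lactamase · Input – IMP-1 dispensed at 0.2 nM · Timing – 15 min preincubation plus 25 min reaction at 25 °C · Signal – Epi-absorbance fluorescence, 480 nm excitation, 530 nm emission · Measure – percent IMP-1 inhibition derived from blank-referenced optical density · Controls – Enzyme-plus-DMSO low control, enzyme-free DMSO high control · Replication – singlicate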
# Runt-SMMHC FRET: inhibitors of RUNX1 Runt–CBFb-SMMHC binding, primary screen, biochemical, FRET, Cerulean-Runt, Venus-CBFb-SMMHC, uHTS; Runt-related transcription factor 1 (Homo sapiens) + Core-binding factor subunit beta …; inhibition, % at 20 µM; Cerulean-Runt/Venus-CBFb-SMMHC FRET ratio 530/480, 1 h; AID 1434, 2008; 0.74% of 220,000 active;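 active = mean inhibition across duplicate retests at 20 µM reaching about 50%, limit read from the data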;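 also: 0% = DMSO wells and 100% = wells with excess untagged CBFb-SMMHC; inhibitors lower the FRET ratio by blocking Runt binding to CBFb-SMMHC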
# RanGTP-Imp inh: inhibitors of RanGTP-importin-beta interaction, primary screen, biochemical, FRET, CFP-Ran, YFP-importin-beta, homogeneous; cell-free CFP-Ran/YFP-importin-beta FRET ratio; AID 2216, 2009; inhibition, % (concentration not given with the values); 1.1% of 300,000 active;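 active = more than half of the replicate wells show a fall in the fluorescence ratio signal beyond about 16%, limit read from the data, passing the limit was not always enough; inconclusive = exactly half of the replicate wells pass the set limit; inactive = fewer than half of replicates pass the limit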;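 also: 0% = DMSO wells and 100% = Ran loaded with GDP instead of GTP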
# VIM-2 inhibitor: VIM-2 metallo-beta-lactamase inhibitors, primary screen, biochemical, epi-absorbance readout, Pseudomonas aeruginosa enzyme; purified VIM-2, nitrocefin hydrolysis, epi-absorbance fluorescence; inhibition, % at 5.6 µM; 0.89% of 290,000 active; AID 1527, 2009;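 active = inhibition above the mean of all tested compounds plus 3 SD, cutoff set per screening run, cut at about 7.5% in these data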;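 also: red hydrolysis product quenches plate fluorescence so inhibitors raise well fluorescence; 0% = enzyme with DMSO and 100% = DMSO without enzyme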
# * marks the source's active call; other numbers are inactive results; ? = inconclusive; . = no result given.
SMILES,Runt-CBFb FRET,IMP-1 inh,Runt-SMMHC FRET,RanGTP-Imp inh,VIM-2 inhibitor
CC(C)(O)c1[nH]c2ccc(C(F)(F)F)cc2c1C(C)(C)O,.,1,.,?,-1
Cc1ccc(Cl)cc1Nc1nc(-c2sc(NC(=O)C(C)(C)C)nc2C)cs1,-9,18*,6,3,0
Cc1ccc(S(=O)(=O)Oc2ccc(C3C4=C(CCCC4=O)N(CCC(=O)O)C4=C3C(=O)CCC4)cc2Cl)cc1,5,-3,.,129*,0
O=[N+]([O-])c1cccc(NC(=S)N2CCOCC2)c1,2,-3,-1,68*,-2
N=c1c(S(=O)(=O)c2ccc(Cl)cc2)cc2c(=O)n3ccccc3nc2n1C1CCCC1,.,-2,.,132*,2
COc1ccc2cc(C(N)=O)c(=Nc3ccc(C)cc3)oc2c1,-2,-3,-1,5,-2
COc1ccc(/C=C2/SC(=S)N(CCC(=O)N3CCN(C)CC3)C2=O)cc1,.,-1,.,3,4
CCOc1ccc(C(=O)OC(C)CN2CCN(C)CC2)cc1 (stereo not drawn),.,0,.,-1,0
CCn1cc(C(=O)O)c(=O)c2cnc(N3CCN(C(=S)NC(=O)c4ccc(OC)cc4)CC3)nc21,.,-2,.,-1,1
CCN1CCN(CCCNC(=O)C2CCCN(c3nc4c(C)cc(C)cc4s3)C2)CC1 (stereo not drawn),.,-3,.,0,-4
CCCS(=O)(=O)N1CCN(Cc2ccncc2)CC1,0,5.1*,2,-4,0
CCOc1ccc(C2CC(c3cccc(Cl)c3)n3nc(N)nc3N2)cc1 (stereo not drawn),-2,-4,4,26*,-2
NC(CCCCc1ccccc1)c1cccc2ccccc12 (stereo not drawn),.,.,.,2,.
Cc1[nH]c2ccccc2c1C(=O)COC(=O)c1ccc[n+]([O-])c1,0,2,-3,1,8.9*
CC(C)c1ccc(C2C3CSCC=C3C(C#N)=C(N)C2(C#N)C#N)cc1 (stereo not drawn),-9,0,-24,16*,-1
CCn1nc(C)cc1C(=O)NC1CCCc2c1cnn2-c1cc(F)cc(F)c1 (stereo not drawn),.,-3,.,-3,-3
O=C(Nc1ccccc1N1CCCCC1)C1CCN(C(=O)c2ccc(Cl)cc2)CC1,.,.,.,1,.
COC(=O)C1=CN(Cc2ccc(OC)cc2)C=C(C(=O)OC)C1c1ccsc1,68*,-1,134*,?,-1
CC(C)CN(C(=O)CN1CCC(C)CC1)c1c(N)n(CC(C)C)c(=O)[nH]c1=O,-1,-1,2,?,2
CC1(C)Oc2ccc3ccc(=O)oc3c2-c2cn[nH]c21,-2,-4,8,-4,8.0*
COc1ccccc1N(CC(=O)N1CCN(c2ccc(F)cc2)CC1)S(=O)(=O)c1ccc(C)cc1,.,-3,.,1,-2
CN(C)CCCNCCCNC(=O)/C=N/O,3,4.6*,0,-2,-1
CNC(=O)c1cc(Nc2nnc(-c3ccc(C)c(S(N)(=O)=O)c3)c3ccccc23)ccc1OC,.,2,.,1,2
Nc1nc(NCCCN2CCOCC2)nc(Nc2cccc(F)c2)c1[N+](=O)[O-],-2,-4,2,-4,9.7*
O=C(CN1C(=O)CSc2ccc(S(=O)(=O)N3CCOCC3)cc21)NCCCN1CCOCC1,-1,-1,-2,151*,0
SMILES,Runt-CBFb FRET,IMP-1 inh,Runt-SMMHC FRET,RanGTP-Imp inh,VIM-2 inhibitor
O=C(Cn1c(=O)oc2cc(S(=O)(=O)N3CCCC3)ccc21)N1CCCC1,3,-6,3,3,-1
CCCn1c(N)c(N(CCOC)C(=O)c2cccc(S(=O)(=O)N3CCCc4ccccc43)c2)c(=O)[nH]c1=O,.,.,.,4,.
CN1CCc2c(sc(N)c2C(N)=O)C1,101*,-3,143*,86*,-2
C=C1c2cc(C)c(C)cc2NC(=O)N1c1ccccc1,3,1,60*,0,1
N=c1c(C(=O)NCCc2ccccc2)cc2c(=O)n3ccccc3nc2n1CC1CCCO1 (stereo not drawn),.,1,.,179*,4
CC(=O)OC1C2CCC1C([N+]1(C)CCCCC1)CC2 (stereo not drawn),-6,-2,8,-1,-1
CCOc1ncccc1C(=O)Nc1ccc2nc(C)sc2c1,.,-3,.,-2,3
COC(=O)C1=CN(CC2CCCO2)C=C(C(=O)OC)C1c1ccccc1C(F)(F)F (stereo not drawn),106*,0,82*,62*,0
CC(=O)Nc1ccc(S(=O)(=O)N2CCC(c3nnc(-c4ccc(C)cc4)o3)CC2)cc1,.,-4,.,4,-3
COc1ccc(S(=O)(=O)N2CCC(C(=O)Nc3nccs3)CC2)cc1,.,-1,.,5,0
O=C(O)c1ccc(S(=O)(=O)c2ccc3c(c2)C(=O)N(NC(=O)c2ccncc2)C3=O)cc1,2,-1,1,-1,-4
O=C(NNC(=O)c1csc(N2CCOCC2)n1)c1ccc(Cl)nc1,.,.,.,3,.
CCOC(=O)CSc1nnc2c3ccccc3n(CC)c2n1,.,-3,.,-6,7.9*
CCN(CC)S(=O)(=O)c1cccc(NC(=O)CSc2nnc(N)s2)c1,0,-3,-2,30*,-5
Cc1c(OC(C(=O)O)c2ccccc2)ccc2c3c(c(=O)oc12)CCC3 (stereo not drawn),.,-2,.,-1,7.7*
CC(C)(C)c1ccccc1NC(=O)c1ccc(-n2cncn2)c([N+](=O)[O-])c1,.,.,.,0,.
Cc1cc(Br)c(NC(=O)CN2CCCC2)c(Br)c1,.,-1,.,3,-4
CC1OC(OC2C(OC3C(O[C@H]4CC[C@]5(C)C6C=C[C@]78OC[C@@]9(CC[C@@H](C)[C@H](C)C97)[C@H](O)C[C@@]8(C)[C@]6(C)CC[C@H]5C4(C)C)OC(C)C(O)C3O)OC(CO)C(O)C2O)C(O)C(O)C1O (stereo partly drawn),6,.,-2,-1,.
Cc1cc(NC(=O)NC(=O)c2ccccc2)no1,.,-4,.,-4,-1
Cn1cc(/C=N\O)nc2c(=O)n(-c3ccccc3)c(=O)nc1-2,84*,-4,95*,33*,-6
CCOC(=O)c1c(C)[nH]c(C)c1C(=O)COC(=O)CNC(=O)c1ccc(OCC)cc1,-1,4.7*,-2,8,-2
CCn1c(=N)c(C(=O)NCc2cccnc2)cc2c(=O)n3cccc(C)c3nc21,18,.,61*,.,.
COCC(=O)OCC(=O)N1N=C(c2ccc(Cl)cc2)CC1c1ccco1 (stereo not drawn),16,-1,6,-2,9.9*
COc1ccccc1NC(=O)c1ccc2[nH]c(C)c(C)c2c1,.,-1,.,-3,-1
Cc1ccccc1CC(=O)Nc1sc(C(C)C)cc1C(=O)N1CCOCC1,.,-1,.,0,0
CC(=O)c1c(N2CCN(c3ccccn3)CC2)nc(=S)n(-c2ccccc2)c1C,93*,-2,99*,57*,1
